This note sets out measurements from ChEMBL document CHEMBL2390955, “Synthesis of novel strobilurin-pyrimidine derivatives and their antiproliferative activity against human cancer cell lines” (Bioorg Med Chem Lett, 2013).

pIC50: −log10 of the molar value. Some results are limits rather than exact numbers.

For test [1], the system named is HL-60. Briefly: Cytotoxicity against human HL60 cells assessed as growth inhibition by MTT assay. In kind it is functional, cell-based. Summed up: (§1)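 Growth inhibition of EC9706, HL60, MCF-7 or SMMC7721 human cancer cells measured by MTT assay, with the IC50 reported as the potency value.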
Test [2] deals with A549. Briefly: Cytotoxicity against human A549 cells assessed as growth inhibition by SRB assay. The test is classed as functional, cell-based. The method, boiled down:
(§2)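 A549 growth inhibition measured by sulforhodamine B (SRB) staining, with the IC50 reported as the potency value.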

The next test relates to SMMC-7721. Put plainly: Cytotoxicity against human SMMC7721 cells assessed as growth inhibition by MTT assay. In kind it is functional, cell-based. The method, boiled down: as §1
(Tetrazolium assays rely on reduction of a dye to a coloured formazan, in cell work by metabolically active cells.)

The subject of a further test is MCF7. Put plainly: Cytotoxicity against human MCF7 cells assessed as growth inhibition by MTT assay. In kind it is functional, cell-based. Summed up: as §1
A short description of test [3]: Cytotoxicity against human EC9706 cells assessed as growth inhibition by MTT assay. The test is classed as functional, cell-based. Summed up:
as §1

Test [4] relates to HL-60. Briefly: Ratio of doxorubicin IC50 to compound IC50 for human HL60 cells. The test is classed as functional.
In test [5] the test system is HL-60. Put plainly: Cytotoxicity against human HL60 cells assessed as growth inhibition. In kind it is functional, cell-based. The method, boiled down: as §1
Test [6] has as its system A549. Briefly: Cytotoxicity against human A549 cells assessed as growth inhibition. The test is classed as functional, cell-based. Summed up: as §2

In general, pIC50 refers to −log10 of the IC50, conventionally taken in molar units.

Turning to `CCN(CC)c1nc(OCc2ccccc2/C(=C\OC)C(=O)OC)cc(C(F)(F)F)n1`, the pIC50 in the test on HL-60 [1] was 4.82; in the test with A549 [2], 4.75.

As for `CO/C=C(/C(=O)OC)c1ccccc1COc1nc(Nc2ccc(Cl)cc2Cl)nc(C(F)(F)F)c1C`, the pIC50 is 5.34 with SMMC-7721; 4.85 with MCF7; 5.54 with HL-60 [1]; 6.36 in test [3]; 6.40 in the test on A549 [2].

`CO/C=C(/C(=O)OC)c1ccccc1COc1cc(C(F)(F)F)nc(Nc2ccc(Cl)cc2)n1`: the pIC50 was 4.72 in the test with HL-60 [1] and 5.89 in the test on A549 [2].

For `CCNc1nc(OCc2ccccc2/C(=C\OC)C(=O)OC)cc(C(F)(F)F)n1`, the pIC50 was 6.52 with HL-60 [1] and 5.49 with A549 [2].

`CO/C=C(/C(=O)OC)c1ccccc1COc1nc(Nc2ccc(F)c(F)c2F)nc(C(F)(F)F)c1C`: the pIC50 in the test on HL-60 [1] was 6.10; in the test on A549 [2], 5.30.

Turning to `CO/C=C(/C(=O)OC)c1ccccc1COc1cc(C(F)(F)F)nc(Nc2c(F)cccc2F)n1`, the pIC50 with HL-60 [1] was 4.92; in the test on A549 [2], 4.38.

With `CO/C=C(/C(=O)OC)c1ccccc1COc1cc(C(F)(F)F)nc(Nc2ccc(F)cc2F)n1`, the figures for the pIC50 in the test on HL-60 [1] and in the test on A549 [2] were 5.32 and 6.00, respectively.

As to `CO/C=C(/C(=O)OC)c1ccccc1COc1nc(Nc2ccc(F)cc2F)nc(C(F)(F)F)c1C`, the “Ratio IC50” value in the test on HL-60 [4] is 24. Besides, the pIC50 with HL-60 [1] is 8.47; with A549 [2], 5.51.

With `CO/C=C(/C(=O)OC)c1ccccc1COc1cc(C(F)(F)F)nc(OC(C)C)n1`, the pIC50 in the test on HL-60 [1] is 5.16; in the test with A549 [2], 5.01.

Consider `CO/C=C(/C(=O)OC)c1ccccc1COc1nc(Nc2ccccc2)nc(C(F)(F)F)c1C`, for which the results for the pIC50 in the test on HL-60 [1] and in the test on A549 [2] were 6.15 and 5.13, respectively.

`CO/C=C(/C(=O)OC)c1ccccc1COc1cc(C(F)(F)F)nc(NC(C)C)n1`: the pIC50 in the test with HL-60 [1] is 5.47; in the test with A549 [2], 5.01.

Take `CO/C=C(/C(=O)OC)c1ccccc1COc1nc(Nc2ccc(Cl)cc2)nc(C(F)(F)F)c1C`: the results for the pIC50 with HL-60 [1] and in the test with A549 [2] were 6.15 and 5.26, respectively.

As to `CO/C=C(/C(=O)OC)c1ccccc1COc1cc(C(F)(F)F)nc(Nc2ccc(Cl)cc2F)n1`, the pIC50 in the test on HL-60 [1] is 5.57; with A549 [2], 5.89.

For the molecule `CO/C=C(/C(=O)OC)c1ccccc1COc1cc(C(F)(F)F)nc(N(C)C)n1`, the figures for the pIC50 in the test on HL-60 [1] and in the test with A549 [2] were 4.95 and 5.22, respectively.

In the case of `CO/C=C(/C(=O)OC)c1ccccc1COc1cc(C(F)(F)F)nc(N2CCCCC2)n1`, the pIC50 was 4.29 in the test with HL-60 [1] and 5.31 in the test on A549 [2].

Consider `CO/C=C(/C(=O)OC)c1ccccc1COc1cc(C(F)(F)F)nc(NC2CC2)n1`, for which the results for the pIC50 in the test with HL-60 [1] and in the test with A549 [2] were 5.19 and 5.00, respectively.

Turning to `CO/C=C(/C(=O)OC)c1ccccc1COc1cc(C(F)(F)F)nc(Nc2ccccc2)n1`, the pIC50 is 5.48 with HL-60 [5], 5.52 with A549 [6], 5.48 in the test on HL-60 [1] and 5.52 in the test on A549 [2].

Consider `CNc1nc(OCc2ccccc2/C(=C\OC)C(=O)OC)cc(C(F)(F)F)n1`, for which the pIC50 with HL-60 [1] is 4.12; with A549 [2], 4.03.

As to `CO/C=C(/C(=O)OC)c1ccccc1COc1cc(C(F)(F)F)nc(Nc2ccc(F)c(F)c2F)n1`, the pIC50 with HL-60 [1] was 4.87; in the test with A549 [2] it was 6.00.

As for `COc1cccc2c1C(=O)c1c(O)c3c(c(O)c1C2=O)C[C@@](O)(C(=O)CO)C[C@@H]3O[C@H]1C[C@H](N)[C@H](O)[C@H](C)O1` [DOXORUBICIN], the pIC50 in the test with HL-60 [1] is 7.09; with A549 [2], 6.30.

Consider `CO/C=C(/C(=O)OC)c1ccccc1COc1cc(C(F)(F)F)nc(Nc2ccc(Cl)cc2Cl)n1` [SYP-11277], for which the pIC50 with HL-60 [1] and in the test on A549 [2] was < 4.00 throughout.
